Data as given in ChEMBL document CHEMBL1152814, “Novel cyano- and amidinobenzothiazole derivatives: synthesis, antitumor evaluation, and X-ray and quantitative structure-activity relationship (QSAR) analysis” (J Med Chem, 2009).
Activity calls are given as the source filed them. No cut-off for these calls is given here.

What was measured:
[1] = Antiproliferative activity against human WI38 cells after 72 hrs by MTT assay; type: cell-based; conditions: WI-38, 72 h
Procedure, shortened: (§1)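 Monolayers in DMEM with 10% FBS, 2 mM L-glutamine, penicillin/streptomycin, 37 °C, 5% CO2. Seeded at 3 × 10³ to 6 × 10³ cells/well on day 0. Agents added the next day in five 10-fold dilutions (10^-8–10^-4 mol/L), with a DMSO solvent control (max 0.25%). MTT read at 570 nm after 72 h. Quadruplicate points, three experiments. IC50 is the concentration giving 50% growth inhibition.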

HeLa = assay: Antiproliferative activity against human HeLa cells after 72 hrs by MTT assay; type: functional, cell-based; procedure, shortened: as §1
MIA PaCa-2 = assay: Antiproliferative activity against human MIAPaCa2 cells after 72 hrs by MTT assay; type: functional, cell-based; conditions: MIA PaCa-2, 72 h; procedure, shortened: as §1
SW-620 = assay: Antiproliferative activity against human SW620 cells after 72 hrs by MTT assay; type: functional, cell-based; conditions: SW-620, 72 h; procedure, shortened: as §1
MCF7 = assay: Antiproliferative activity against human MCF7 cells after 72 hrs by MTT assay; type: functional, cell-based; conditions: MCF7, 72 h; procedure, shortened: as §1
NCI-H460 [2] = assay: Antiproliferative activity against human H460 cells after 72 hrs by MTT assay; type: functional, cell-based; conditions: NCI-H460, 72 h; procedure, shortened: as §1
NCI-H460 [3] = assay: Cell cycle arrest in human H460 cells assessed as reduction of percentage of cells in S phase at 5 to 50 uM after 24 hrs using propidium iodide staining by FACS; type: functional, cell-based
Procedure, shortened: (§2)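 H 460 cells seeded at 2 × 10⁵/well and treated after overnight incubation with 5, 10 or 50 µM for 24 or 48 h. Attached and floating cells were pooled, fixed in 70% ethanol, treated with 0.2 µg/µL RNase A (37 °C, 15 min) and stained with 50 µg/mL propidium iodide. Flow cytometry counted 20000 events, in duplicate across two independent experiments.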

NCI-H460 [4] = assay: Cell cycle arrest in human H460 cells assessed as reduction of percentage of cells in S phase at 5 to 50 uM after 48 hrs using propidium iodide staining by FACS; type: functional, cell-based; procedure, shortened: as §2
NCI-H460 [5] = assay: Cell cycle arrest in human H460 cells assessed as increase in percentage of cells in sub-G1 phase at 5 to 50 uM after 24 hrs using propidium iodide staining by FACS; type: functional, cell-based; procedure, shortened: as §2
NCI-H460 [6] = assay: Cell cycle arrest in human H460 cells assessed as increase in percentage of cells in sub-G1 phase at 5 to 50 uM after 48 hrs using propidium iodide staining by FACS; type: functional, cell-based; procedure, shortened: as §2
NCI-H460 [7] = assay: Induction of apoptosis in human H460 cells at 50 uM after 24 hrs; type: functional
NCI-H460 [8] = assay: Induction of apoptosis in human H460 cells assessed as complete cell death at 50 uM after 48 hrs; type: functional, cell-based
NCI-H460 [9] = assay: Induction of apoptosis in human H460 cells assessed as late apoptotic cells at 5 uM after 48 hrs using annexin V staining by FACS; type: functional
Procedure, shortened: (§3)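 H 460 cells seeded at 2 × 10⁵/well and exposed for 48 h (5, 10 or 50 µM) against a vehicle control. Floating and attached cells were pooled and washed in binding buffer (10 mM HEPES, 140 mM NaCl, 2.5 mM CaCl2, pH 7.4). They were stained 20 min with annexin V Alexa Fluor 488 and 1 µg/mL 7-AAD, then read by flow cytometry. Quadrants: viable, early apoptotic, late apoptotic.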

NCI-H460 [10] = assay: Induction of apoptosis in human H460 cells assessed as early apoptotic cells at 5 uM after 48 hrs using annexin V staining by FACS; type: functional; procedure, shortened: as §3
NCI-H460 [11] = assay: Induction of apoptosis in human H460 cells assessed as viable cells at 5 uM after 48 hrs using annexin V staining by FACS; type: functional; conditions: NCI-H460, 48 h, read-out: Activity; procedure, shortened: as §3
NCI-H460 [12] = assay: Induction of apoptosis in human H460 cells assessed as late apoptotic cells at 10 uM after 48 hrs using annexin V staining by FACS; type: functional; procedure, shortened: as §3
NCI-H460 [13] = assay: Induction of apoptosis in human H460 cells assessed as early apoptotic cells at 10 uM after 48 hrs using annexin V staining by FACS; type: functional; procedure, shortened: as §3
NCI-H460 [14] = assay: Induction of apoptosis in human H460 cells assessed as viable cells at 10 uM after 48 hrs using annexin V staining by FACS; type: functional; conditions: NCI-H460, 48 h, read-out: Activity; procedure, shortened: as §3
NCI-H460 [15] = assay: Induction of apoptosis in human H460 cells assessed as late apoptotic cells after 48 hrs using annexin V staining by FACS; type: functional, cell-based; procedure, shortened: as §3
NCI-H460 [16] = assay: Induction of apoptosis in human H460 cells assessed as early apoptotic cells after 48 hrs using annexin V staining by FACS; type: functional, cell-based; procedure, shortened: as §3
NCI-H460 [17] = assay: Induction of apoptosis in human H460 cells assessed as viable cells after 48 hrs using annexin V staining by FACS; type: functional, cell-based; procedure, shortened: as §3
HEp-2 = assay: Antiproliferative activity against human Hep2 cells after 72 hrs by MTT assay; type: functional, cell-based; conditions: HEp-2, 72 h; procedure, shortened: as §1

SMILES | IC50 (HeLa) [µM] | IC50 (MIA PaCa-2) [µM] | IC50 (SW-620) [µM] | IC50 (MCF7) [µM] | IC50 (NCI-H460 [2]) [µM] | IC50 [1] [µM] | IC50 (HEp-2) [µM] | further results
CC(C)NC(=N)c1ccc2nc(NC(=O)c3ccccc3)sc2c1 | 16 | 38 | 30 | 22 | 15 | > 100 |  | 
Cc1ccnc(Nc2nc3ccc(C#N)cc3s2)c1 | 3 | 4 | 4 | > 10 |  | ≥ 10 | 7 | 
Cc1ccc(Nc2nc3ccc(C4=NCCN4)cc3s2)nc1.Cl.Cl | 2 | 2 | 1 | 2 | 2 | 6 |  | Activity (NCI-H460 [3]): Active; Activity (NCI-H460 [4]): Active; Activity (NCI-H460 [12]): 2.3%; Activity (NCI-H460 [13]): 6.98%; viability at 10 µM (NCI-H460 [14]): 89%; Activity (NCI-H460 [15]): Dose-dependent effect; Activity (NCI-H460 [16]): Dose-dependent effect; Activity (NCI-H460 [17]): Dose-dependent effect
c1cnc(Nc2nc3ccc(C4=NCCN4)cc3s2)nc1 | 1.4 | 1.8 | 1.7 | 1.7 | 1.6 | 1.7 |  | 
Cc1cccc(Nc2nc3ccc(C4=NCCN4)cc3s2)n1.Cl.Cl | 2 | 2 | 2 | 2 | 2 | 2 |  | Activity (NCI-H460 [3]): Active; Activity (NCI-H460 [4]): Active; Activity (NCI-H460 [5]): Active; Activity (NCI-H460 [6]): Active; Activity (NCI-H460 [12]): 5.58%; Activity (NCI-H460 [13]): 24.05%; viability at 10 µM (NCI-H460 [14]): 67.7%; Activity (NCI-H460 [15]): Dose-dependent effect; Activity (NCI-H460 [16]): Dose-dependent effect; Activity (NCI-H460 [17]): Dose-dependent effect
N#Cc1ccc2nc(Nc3ccc(Cl)cn3)sc2c1 | > 10 | 6 | ≥ 10 | 10 |  | > 10 | > 10 | 

Further lines, with some results ahead:

IC50 (HeLa) [µM] | IC50 (MIA PaCa-2) [µM] | IC50 (SW-620) [µM] | IC50 (MCF7) [µM] | IC50 (NCI-H460 [2]) [µM] | SMILES | IC50 [1] [µM] | IC50 (HEp-2) [µM] | further results
4 | 3 | 9 | 3 | 3 | Cc1cccc(Nc2nc3ccc(C(=N)NC(C)C)cc3s2)n1.Cl.Cl | 19 |  | Activity (NCI-H460 [3]): Active; Activity (NCI-H460 [4]): Active; Activity (NCI-H460 [5]): Active; Activity (NCI-H460 [6]): Active; Activity (NCI-H460 [7]): 40%; Activity (NCI-H460 [8]): Active; Activity (NCI-H460 [9]): 3.37%; Activity (NCI-H460 [10]): 12.24%; viability at 5 µM (NCI-H460 [11]): 83.1%; Activity (NCI-H460 [12]): 3.75%; Activity (NCI-H460 [13]): 16.43%; viability at 10 µM (NCI-H460 [14]): 77.7%; Activity (NCI-H460 [15]): Dose-dependent effect; Activity (NCI-H460 [16]): Dose-dependent effect; Activity (NCI-H460 [17]): Dose-dependent effect
7 | 11 | 15 | 13 | 5 | CC(C)NC(=N)c1ccc2nc(Nc3ncccn3)sc2c1 | 75 |  | 
13 | 32 | 35 | 13 | 22 | CC(C)NC(=N)c1ccc2nc(NC(=O)c3ccc(F)cc3)sc2c1 | > 100 |  | 
9 | 5 | > 10 | > 10 |  | Cc1ccc(Nc2nc3ccc(C#N)cc3s2)nc1 | 4 | > 10 | 
> 10 | > 10 | > 10 | > 10 |  | N#Cc1ccc(Nc2nc3ccc(C#N)cc3s2)cc1 | > 10 | > 10 | 
4 | 3 | 3 | 2 | 2 | Cc1ccnc(Nc2nc3ccc(C(=N)NC(C)C)cc3s2)c1 | 12.5 |  | 
